Reference: ChEMBL document CHEMBL4627406, “Amino Acids Bearing Aromatic or Heteroaromatic Substituents as a New Class of Ligands for the Lysosomal Sialic Acid Transporter Sialin” (J Med Chem, 2020)
pIC50, pKi: −log10 of the molar value.

Assays:
[1] = Lipophilicity, log Pof the compound; assay type: physicochemical; conditions: octanol/water
[2] = target: T1, Sialin (Homo sapiens, UniProt Q9NRA2); assay: Non-competitive inhibition of human recombinant-Sialin expressed in HEK293 cells assessed as reduction in [3H]Neu5Ac uptake incubated for 15 mins by liquid scintillation counting method; assay type: cell-based
T1 sequence (Q9NRA2 whole entry): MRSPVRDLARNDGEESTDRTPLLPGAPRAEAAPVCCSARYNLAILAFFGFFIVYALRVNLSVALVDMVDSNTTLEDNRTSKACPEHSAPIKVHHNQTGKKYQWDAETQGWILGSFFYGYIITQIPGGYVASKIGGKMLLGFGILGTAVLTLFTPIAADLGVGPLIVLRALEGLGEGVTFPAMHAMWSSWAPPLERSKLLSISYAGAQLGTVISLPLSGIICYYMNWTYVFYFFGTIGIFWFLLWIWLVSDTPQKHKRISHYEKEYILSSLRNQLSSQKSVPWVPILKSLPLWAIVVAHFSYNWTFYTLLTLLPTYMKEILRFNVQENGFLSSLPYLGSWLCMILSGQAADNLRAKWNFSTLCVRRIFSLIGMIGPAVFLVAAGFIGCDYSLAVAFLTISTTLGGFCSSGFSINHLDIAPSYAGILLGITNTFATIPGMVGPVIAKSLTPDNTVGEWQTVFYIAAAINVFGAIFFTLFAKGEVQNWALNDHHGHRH

[3] = target: T1, Sialin; assay: Inhibition of human recombinant-Sialin expressed in HEK293 cells assessed as reduction in [3H]Neu5Ac uptake at 30 to 300 uM incubated for 15 mins by liquid scintillation counting method; assay type: cell-based
Method in brief: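 HEK293 cells expressing EGFP-human sialin L22G/L23G (sorting mutant at the plasma membrane), assayed 2 days after lipofection. Uptake of [3H]Neu5Ac (12.5 nM) over 15 min at room temperature in MES-Na+ pH 5.0 with inhibitor added together with tracer. Cells washed twice ice-cold, radioactivity counted by liquid scintillation. Dose-response run in triplicate, two to three independent experiments.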

| SMILES | logP [1] | pKi [2] | pIC50 [3] | pKi [3] |
| --- | --- | --- | --- | --- |
| CC(C)C[C@H](NC(=O)OCC1c2ccccc2-c2ccccc21)C(=O)O | 4.1 | 4.99 | 4.62 to 4.63 | – |
| CC(C)C[C@H](NC(=O)N1CCCCCC1)C(=O)N[C@H](Cc1cn(C)c2ccccc12)C(=O)N[C@H](Cc1ccccn1)C(=O)O | 2.29 | – | – | 4.70 |
| O=C(N[C@@H](CSCc1cc(=O)oc2cc(O)ccc12)C(=O)O)OCC1c2ccccc2-c2ccccc21 | 3.91 | 5.11 | 5.54 to 5.62 | – |
